The source of these data is ChEMBL document CHEMBL1123247, “Nucleoside conjugates. 7. Synthesis and antitumor activity of 1-beta-D-arabinofuranosylcytosine conjugates of ether lipids” (J Med Chem, 1986).

One assay relates to Glioblastoma cell line. The experiment in a line: Compound was tested for the inhibition of glioblastoma. It counts as functional, cell-based. Particulars: Homo sapiens. The gist of the method:
(§1)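 Human leukemia and solid tumor cells in culture were exposed to compound for 48 h. Viability was scored by trypan blue dye exclusion. IC50 (50% inhibition) was estimated from response curves of three separate experiments.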

For assay [1], the system named is L1210. In words: Antitumor activity was determined against the ip implanted L1210 leukemia in mice by range in survival days at 400 mg/kg (treatment of 1qd schedule) dosage; Range is 9-11. It counts as functional, Mus musculus. Particulars: route intraperitoneal. The method, boiled down: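 DBA/2J mice, 23-28 g, in groups of 6, were inoculated ip with 1×10^6 L1210 cells on day 0. Dosing was ip starting 24 h later on the stated daily schedules. Conjugates were given as sonicated solutions and reference prodrugs as suspensions in 0.9% NaCl with 0.5% Tween-80. Mice were observed daily until death or 45 days. Median survival T/C was calculated from survivors per NCI protocols.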

A further assay concerns CML/BC. In words: Compound was tested for the inhibition of CML/BC(chronic myeloid leukemia, blast crisis). The class given is functional, cell-based. Particulars: Homo sapiens. The gist of the method: as §1
The subject of assay [2] is L1210. In words: Antitumor activity was determined against the ic implanted L1210 lymphoid leukemia in mice by range in survival days at 300 mg/kg (treatment of 1-5qd schedule) dosage; Range is 15-18. It counts as functional, Mus musculus.
In assay [3] the test system is L1210. The experiment in a line: Antitumor activity was determined against the ip implanted L1210 leukemia in mice by 45-day survivors in mice at 300 mg/kg (treatment of 1qd schedule) dosage. It counts as functional, Mus musculus. Particulars: route intraperitoneal. The method, boiled down: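 DBA/2J mice in groups of 6 (wt 23-28 g) were inoculated ip with 1×10^6 L1210 cells on day 0. Dosing was ip from 24 h, in 0.9% NaCl with 0.5% Tween-80 (conjugates sonicated), across a range of doses. Mice were observed daily until death or 45 days. Median T/C was computed from survivors per NCI protocols, and ILS = (T/C − 1)×100.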

Assay [4] deals with L1210. In words: Antitumor activity was determined against the ic implanted L1210 lymphoid leukemia in mice by median survival time at 133 mg/kg (1,5,9qd treatment schedule) dosage; 20.0/8.0.
The subject of assay [5] is L1210. In words: Antitumor activity was determined against the ic implanted L1210 lymphoid leukemia in mice by change in body weight at 300 mg/kg (1 qd treatment schedule) dosage.

Each structure is given as a SMILES string.

Consider `Nc1ccn([C@@H]2O[C@H](CO)[C@@H](O)[C@@H]2O)c(=O)n1` [CYTARABINE], for which the values for the IC50 with Glioblastoma cell line and with CML/BC were greater than 100000 nM and 210 nM, respectively. The Range in the assay with L1210 [1] came to 9; in the assay with L1210 [2], 15.

`CCCCCCCCCCCCCCCC(=O)OC[C@H](COP(=O)(O)OP(=O)(O)OC[C@H]1O[C@@H](n2ccc(N)nc2=O)[C@@H](O)[C@@H]1O)OC(=O)CCCCCCCCCCCCCCC` had a Survivors with L1210 [3] of 1. In the assay with L1210 [4], the median survival time stood at 20 days. Besides, the Weight change in the assay with L1210 [5] was -0.88 g mouse-1.
